# ATG4B inh – inhibitors of human ATG4B cysteine protease. Q9Y4P1. ATG4B cleavage of LC3-PLA2, NBD-HPC fluorescence, 1 h. inhibition, % at 8.33 µM. hit rate 0.51% among 340,000. AID 504462; in the data active means inhibition above about 40%
# Granule exo inh – lytic granule exocytosis inhibition; hit rate 0.66% among 360,000; inhibition, % at 10 µM; AID 651702; TALL-104 LAMP-1 surface exposure, flow cytometry; cells stimulated with thapsigargin and PMA;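 active means inhibition above about 55%, limit read from the data; inconclusive means no clear call, values can overlap the other calls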
# CendR NRP1 mod – modulators of CendR peptide binding to human neuropilin-1 | O14786 | FAM-RPARPAR peptide binding to NRP-1, fluorescence polarization | inhibition, % at 25 µM | hit rate 0.85% among 360,000;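 active means inhibition or corrected inhibition above about 18%, plus a signal ratio from 0.5 to 1.5, limit read from the data, passing the limit was not always enough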
# Arr AP2 block – blocks beta-arrestin peptide binding to AP2 adaptin; inhibition, % at 10 µM; FITC-arrestin peptide / GST-AP2 beads, flow cytometry; AP2 beta2 appendage carries R879A mutation; AID 504490; hit rate 0.31% among 340,000;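 active means inhibition above a set limit, near 3 SD of compounds lacking own fluorescence, cut at about 54% in these data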
#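 System: GST-tagged AP2 beta2-adaptin appendage (R879A) on 4 µm glutathione beads / Reagent: FITC-arrestin peptide, 50 nM / Detection: HyperCyt-sampled flow cytometry, FL1 channel, ex 488/em 535 nm / Timing: 12 min plus 1 h, RT / Buffer or medium: PBS plus Tween 20 (0.05%) and BSA (0.1%)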
# Myeloid diff MLP – myeloid differentiation induction; ER-HoxA9 myeloid progenitors, lysozyme-GFP differentiation, flow cytometry; calls only at 10 µM; hit rate 1% among 360,000; AID 624256;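 active means normalized GFP-positive differentiation at or above the plate's own cutoff, the solvent-only control mean plus 3 SD; inconclusive means no clear call, values can overlap the other calls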;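 further: cells exposed to compound for four days before flow analysis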
# ABCB6 inh 2 – human ABCB6 transporter inhibition | Q9NP58 | K562-ABCB6 porphyrin accumulation, flow cytometry, 1 h; active compounds read low | fluorescence ratio to DMSO, % at 10 µM | hit rate 0.19% among 360,000 | AID 602162;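 active means fluorescence ratio to DMSO below 75%, the collection mean minus 3 SD; inconclusive means too few cells collected in the well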;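 further: signal is porphyrin accumulated inside mitochondria; lower ratio means ABCB6 inhibition with less porphyrin fluorescence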
# Hits are given with their value; – = inactive; ? = inconclusive; · = no result given; + = active, no number. This is a sample that favours compounds with a hit; in the whole collection about 3.3% have one here.
SMILES,ATG4B inh,Granule exo inh,CendR NRP1 mod,Arr AP2 block,Myeloid diff MLP,ABCB6 inh 2
O=C(OCn1nnc2ccccc2c1=O)c1ccc(Br)o1,–,–,35,–,–,–
O=C(NNC(=S)Nc1ccc(F)cc1)c1cccc([N+](=O)[O-])c1,–,–,–,–,–,–
COc1cc(NC(=O)c2ccc(OC)c([N+](=O)[O-])c2)ccc1NC(=O)c1ccco1,–,–,–,–,–,–
CCOc1ccc(C2CC(c3c(O)c4ccccc4oc3=O)=NN2c2ccccc2)cc1OC (stereo unspecified),–,–,–,–,–,–
Cn1nnnc1Sc1ncnc2scc(-c3cccc4c3sc3ccccc34)c12,–,–,–,–,+,–
O=C(c1ccco1)N1CCN(c2ncnc3scc(-c4cccs4)c23)CC1,–,–,–,–,+,–
COc1ccc2nc3c(cc2c1)c(NC(=O)c1cccs1)nn3CC(C)C,–,–,45,–,–,–
CCN(CC)S(=O)(=O)c1ccc(Cl)c(C(=O)OC)c1,–,–,–,–,+,–
CNc1nc(-c2ccc3c(c2)CCN3C(=O)c2ccccc2F)c(C)s1,–,–,–,–,–,–
COc1ccc(NC(=O)C2CCN(C(=O)Cc3ccccc3)CC2)cc1OC,–,–,–,–,–,–
Nc1nc(-c2ccccc2)c(CC(=O)O)s1,·,–,–,·,–,–
CCOC(=O)C(C)OC(=O)C1=C(C)NC(=O)NC1c1ccc2c(c1)OCO2 (stereo unspecified),–,–,–,–,–,–
O=C(NC1CCCC1)C1CCN(C(=O)c2cccc(Cl)c2)CC1,–,–,–,–,–,–
COc1ccc(N2CCN(C(=O)/C=C/[C@H]3O[C@@H](n4ccc(=O)[nH]c4=O)[C@H](O)[C@@H]3O)CC2)cc1,·,–,–,·,–,–
CC1CCCCC1N1CN=C(Nc2nc3ccccc3s2)NC1 (stereo unspecified),–,–,–,–,+,–
O=C(Nc1ccc(S(=O)(=O)Nc2cnc3ccccc3n2)cc1)c1cc(F)c(F)cc1Cl,–,–,–,–,–,–
COc1ccc(-c2noc(CN(C(=O)c3ccc4c(c3)OCO4)C(C)C)n2)cc1,–,–,28,–,–,–
Cc1nc2c(Br)c3nc(C(F)(F)F)[nH]c3c(Br)c2[nH]1,–,–,–,–,–,–
CCOC(=O)N/N=C/c1cn(Cc2ccc(F)cc2)c2ccccc12,–,–,–,–,–,–
COc1ccc(NC(=O)C(C)Sc2nnc(C3CC3)n2C2CC2)cc1 (stereo unspecified),–,–,–,–,–,–
NC(=O)C1CCN(C(=O)C2CCC(=O)N(CC3CCCCC3)C2)CC1 (stereo unspecified),–,–,18,–,–,–
CCCc1nc2ccc(Cl)cn2c1Cc1ccsc1,·,–,28,·,–,–
NC(=O)COC(=O)CSc1cccc2cccc(Cl)c12,–,–,–,–,–,–
CCC(C)n1c(NC(=O)c2ccccc2)c(C#N)c2nc3ccccc3nc21 (stereo unspecified),–,–,–,–,+,–
CCN(CC1CCCN(CCc2cccc(OC)c2)C1)C(=O)c1ccoc1 (stereo unspecified),–,–,–,–,–,–
SMILES,ATG4B inh,Granule exo inh,CendR NRP1 mod,Arr AP2 block,Myeloid diff MLP,ABCB6 inh 2
CCN1CCN(c2ncnc3c2nnn3Cc2ccccc2)CC1,–,–,–,–,–,–
Cc1ccc(CS(=O)Cc2ccc(C(=O)NCC(C)c3ccccc3)o2)cc1 (stereo unspecified),–,–,–,–,–,–
CCCSC1=C(C#N)C(c2cccs2)CC(=O)N1 (stereo unspecified),–,90,–,–,–,–
NC(=O)CC(NC(=O)Cc1ccc(Cl)cc1)c1ccc(NCc2ccccc2)c([N+](=O)[O-])c1 (stereo unspecified),–,–,–,–,–,–
Cc1ccc2nc(N(CCN(C)C)C(=O)C3CCN(S(=O)(=O)c4cccs4)CC3)sc2c1,·,–,–,·,–,–
O=C(O)c1ccc(N2C(=O)/C(=C/c3ccc(-c4ccc([N+](=O)[O-])cc4)o3)C=C2c2ccccc2)cc1,–,56,–,·,+,–
O=C(/C=C/c1ccccc1F)c1cccc([N+](=O)[O-])c1,–,85,–,–,–,–
COc1ccccc1CCCNC(=O)C1CCC(=O)N(Cc2ccccc2F)C1 (stereo unspecified),–,–,–,–,?,–
C#CCOCCOCCOCCNc1nc(N2CCN(C(=O)[C@H](CCCCN)n3cc([C@@H](N)C(C)CC)nn3)CC2)nc(N2CCN(C(=O)[C@H](CCCCN)n3cc([C@@H](N)CC(C)C)nn3)CC2)n1 (stereo partly specified),–,–,22,–,–,–
Fc1cccc(NCCc2c[nH]c3ccccc23)n1,–,–,–,–,–,–
CNC(=O)CSc1nc2ccccc2c(=O)n1C1CCCCC1,–,–,–,–,–,–
O=C(CN1C(=O)C2CCCCC2C1=O)N1CCN(c2ccccc2)CC1 (stereo unspecified),–,–,–,–,–,–
C=CCSC(=C(C#N)C#N)c1cc2c([nH]1)CCCC2,–,–,–,–,+,–
Cn1c(SCc2nc3ccccc3s2)nnc1-c1cccs1,–,–,44,–,–,–
COc1cc2ccccc2cc1C(=O)OCC(=O)N(CC(C)C)c1c(N)n(Cc2ccccc2)c(=O)[nH]c1=O,–,–,–,–,–,–
CC(=O)C[C@H](O)CC(=O)[C@H]1OC(=O)[C@H](C)C/C=C\Cc2ccccc21,–,–,25,–,–,–
COc1ccc(C(=O)N=c2sc3c(C)ccc(OC)c3n2C)cc1,–,–,–,–,+,–
COc1ccccc1NC(=O)NNC(=O)CN1C(=O)COc2ccccc21,–,–,–,–,–,–
O=C(Oc1c(-c2ccccc2)c(=O)n2c3c(cccc13)CC2)c1cccc([N+](=O)[O-])c1,–,–,–,–,–,–
CNc1nc(-c2ccc3c(c2)CCN3C(=O)c2ccccc2F)cs1,–,–,24,–,–,–
COc1ccc(NC(=O)c2nc[nH]c2C(=O)N2CCC(C)CC2)cc1,–,–,25,–,–,–
COc1ccc(C2=NC(=O)/C(=C\c3cc(OC)c(OC)c(OC)c3)O2)cc1,–,–,–,–,–,–
COc1ccc(-c2csc3ncnc(Sc4nnnn4C)c23)cc1,–,–,–,–,+,–
O=C(c1cc(Cl)nc2ccccc12)N1CCN(S(=O)(=O)c2ccccc2[N+](=O)[O-])CC1,–,–,–,–,–,–
O=C(/C=C/c1ccc(-c2ccccc2)o1)c1ccccc1,–,78,–,–,?,–
OC[C@@H]1CN(Cc2ccc3c(c2)OCO3)C[C@H](n2cnc3c(NC4CCC4)ncnc32)O1,·,–,–,·,–,–
